Bioassay records deposited in PubChem BioAssay by Broad Institute.
YB-1 expr inh: YB-1 expression inhibition; U2OS, qRT-PCR YB-1 vs CDIP delta delta Cp, 16 h; hits give high values; zero = DMSO, each unit about twofold; delta delta Cp (YB-1 minus CDIP) (concentration not given with the values); 0.37% of 30,000 active; AID 434959;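 active = delta delta Cp rounded down to an integer at or above 3, about 3 SD of DMSO wells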;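 note: higher means less YB-1 transcript or more CDIP transcript relative to DMSO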
INS-1E rescue: INS-1E beta cell protection from cytokine death; INS-1E cytokine-induced death, ATP luminescence, 48 h; normalised: neutral wells 0, positive control 100; protection from cytokine-induced ATP loss, % at 10 µM; 0.1% of 20,000 active;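 active = mean replicate protection from cytokine-induced ATP loss at least 50% and at least 75% of replicates each reaching 50%; inconclusive = meets only one of the two criteria, mean or replicate share; inactive = fails both the mean and replicate share criteria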
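Assay system – rat INS-1E insulinoma cell line · Quantity – 8000 cells per well · Buffer or medium – RPMI without phenol red, 5% FBS · Schedule – 48 h co-treatment, 10 min post-lysis read · Technique – luminescent ATP assay (CellTiter-Glo)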
T cruzi HTS: blocks T. cruzi growth inside host cells; intracellular Trypanosoma cruzi in host cells, plate reader; activity score (inhibition), % at 5.01 µM; 4.9% of 22,000 active; AID 651903; in the data active = activity score above about 55%; inconclusive = no clear call, values can overlap the other calls;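 note: parasites and compound incubated about four days before reading; 0% = median of neutral control wells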
Active calls of the source: *. Shown is part of a subset that was picked to be rich in hits.

How did C[C@@H]1CCCCO[C@@H](CN(C)C(=O)Nc2ccccc2)[C@@H](C)CN([C@H](C)CO)C(=O)c2cc(NC(=O)c3ccncc3)ccc2O1 do in these assays?
YB-1 expr inh: 0.27; INS-1E rescue: 13; T cruzi HTS: -9

Results for C[C@@H]1CN([C@H](C)CO)C(=O)c2cc(NC(=O)CCCN(C)C)ccc2O[C@H]1CN(C)C ?
YB-1 expr inh: -0.3; INS-1E rescue: 9; T cruzi HTS: -18

What do the screens show for `C[C@@H]1CCCCO[C@H](CN(C)Cc2ccc(Cl)c(Cl)c2)[C@@H](C)CN([C@H](C)CO)C(=O)c2cc(NS(=O)(=O)c3ccc(Cl)cc3)ccc2O1`?
YB-1 expr inh: 0.16; INS-1E rescue: -14; T cruzi HTS: 64*

Results for C[C@@H]1CN([C@H](C)CO)C(=O)c2cc(NS(=O)(=O)c3ccc(F)cc3)ccc2O[C@H]1CN(C)Cc1ccc(Cl)c(Cl)c1 ?
YB-1 expr inh: -0.033; INS-1E rescue: -11; T cruzi HTS: 7

How did C[C@@H]1CN([C@@H](C)CO)C(=O)Cc2cc(NC(=O)C3CC3)ccc2O[C@@H]1CN(C)Cc1ccc(C(=O)Nc2ccccc2N)cc1 do in these assays?
YB-1 expr inh: -0.027; INS-1E rescue: -8; T cruzi HTS: 58*

Results for COc1ccc(S(=O)(=O)N(C)C[C@@H]2Oc3c(NC(=O)Nc4cccc5ccccc45)cccc3C(=O)N([C@H](C)CO)C[C@@H]2C)cc1 ?
YB-1 expr inh: -0.23; INS-1E rescue: 11; T cruzi HTS: -5

What do the screens show for `C[C@H]1CN([C@@H](C)CO)C(=O)Cc2cc(NS(=O)(=O)c3cccs3)ccc2O[C@@H]1CN(C)S(=O)(=O)c1ccc(F)cc1`?
YB-1 expr inh: 0.016; INS-1E rescue: -2; T cruzi HTS: -7

Results for C=CCn1c(SCC(=O)c2ccc(CC)cc2)nnc1-c1cccc(OC)c1 ?
YB-1 expr inh: 0.047

What do the screens show for `Cc1noc(C)c1NC(=O)N(C)C[C@@H]1OCCCC[C@@H](C)Oc2ccc(NS(=O)(=O)c3cn(C)cn3)cc2C(=O)N([C@H](C)CO)C[C@@H]1C`?
YB-1 expr inh: 0.086; INS-1E rescue: -5; T cruzi HTS: -5

What do the screens show for `C[C@@H]1CN([C@H](C)CO)C(=O)c2cc(NC(=O)Nc3cccc4ccccc34)ccc2O[C@@H]1CN(C)Cc1ccc(C(F)(F)F)cc1`?
YB-1 expr inh: 0.14; INS-1E rescue: -11; T cruzi HTS: 75*

What do the screens show for `COc1ccc(NC(=O)Nc2ccc3c(c2)CC(=O)N([C@@H](C)CO)C[C@H](C)[C@H](CN(C)Cc2ccc(Cl)c(Cl)c2)O3)cc1`?
YB-1 expr inh: -0.39; INS-1E rescue: -45; T cruzi HTS: 64*

What do the screens show for `COc1ccc(S(=O)(=O)Nc2ccc3c(c2)C(=O)N([C@H](C)CO)C[C@H](C)[C@@H](CN(C)Cc2ccc(C(F)(F)F)cc2)O3)cc1`?
YB-1 expr inh: 0.12; INS-1E rescue: -12; T cruzi HTS: 64*

What do the screens show for `C[C@H](CO)N1C[C@H](C)[C@H](CN(C)S(=O)(=O)c2ccc(F)cc2)Oc2ccc(N(C)C)cc2CC1=O`?
YB-1 expr inh: 0.019; INS-1E rescue: 8; T cruzi HTS: 9

How did CC(N=Cc1c(O)ccc2ccccc12)C12CC3CC(CC(C3)C1)C2 (stereo not given) do in these assays?
YB-1 expr inh: -0.3

What do the screens show for `C[C@@H]1CCCCO[C@@H](CN(C)C(=O)Nc2ccc(C(F)(F)F)cc2)[C@@H](C)CN([C@H](C)CO)C(=O)c2cc(NS(=O)(=O)c3cccs3)ccc2O1`?
YB-1 expr inh: 0.18; INS-1E rescue: -13; T cruzi HTS: 57*

What do the screens show for `C[C@H]1CN([C@@H](C)CO)C(=O)c2cc(NS(=O)(=O)c3cn(C)cn3)ccc2O[C@@H]1CN(C)C(=O)Nc1cccc2ccccc12`?
YB-1 expr inh: -0.27; INS-1E rescue: 17; T cruzi HTS: -14

How did C[C@H](CO)N1C[C@H](C)[C@H](CN(C)Cc2ccc3c(c2)OCO3)Oc2c(NC(=O)Nc3ccc(F)cc3)cccc2C1=O do in these assays?
YB-1 expr inh: 0.039; INS-1E rescue: -22; T cruzi HTS: 50

How did CCOC(=O)c1cnc(S/C=C/C(=O)c2ccc(Cl)cc2)nc1N do in these assays?
YB-1 expr inh: -0.54

How did C[C@H](CO)N1C[C@H](C)[C@@H](CN(C)CC2CC2)Oc2c(NC(=O)CCCCCC(=O)Nc3ccccc3N)cccc2C1=O do in these assays?
YB-1 expr inh: -0.25; INS-1E rescue: 6; T cruzi HTS: 72*
